Laboratory results as given in PubChem BioAssay.
Activity calls are given as the source filed them.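 How the source made its calls, unless noted: active means viability at or under a set limit in both replicates, limit being median viability minus 3 SD (cut at about 48% in these data, passing the limit was not always enough); inconclusive means at or under the limit in just one replicate; inactive means at or above the limit in both replicates.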 Peptide text beside a SMILES is read from it. * marks the point of attachment. Boc = CC(C)(C)OC(=O)*

Legend:
[1] = HUVEC growth inhibition – cell-based, human, primary screen (AID 575;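 active means viability at or below 30% in both replicate assays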;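 further: 100% = median of untreated cell wells with 0.1% DMSO on each plate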); details: HUVEC proliferation, CellTiter-Glo luminescence, 72 h; at 10 µM; stronger effect = lower value
In short: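 system = HUVEC primary cells | amount = 1250 cells/well | buffer or medium = supplemented EBM, 2% fetal bovine serum | dosing = single-point 10 µM, DMSO 0.1% final | times = 72 h compound incubation | detection = CTG luminescence | read-out = % viability relative to median vehicle-well signal on each plate | control set = vehicle and MePR control wells | format = collagen-coated 384-well format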

[2] = H69AR cell proliferation blockers – human, duplicate replicates, primary screen (AID 580); details: H69AR lung tumor cells viability, ATP luminescence, 72 h; at 10 µM; stronger effect = lower value;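 further: 100% = mean luminescence of untreated wells and 0% = no signal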
[3] = MRP1 drug-resistance reversers in H69AR cells – cell-based, doxorubicin co-treatment, pilot screen (AID 601;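 active means viability loss from added drug above about 55%, and viability with drug at most 40%, in both replicates, limit read from the data, passing the limit was not always enough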); details: CellTiter-Glo, 72 h, at 10 µM; for differential viability (reversal): stronger effect = higher value
[4] = yeast transport mutant growth inhibition pilot in 384-well plates, post-Golgi transport modulator project (AID 636; in the data active means inhibition above about 31%); details: absorbance 615 nm, about 18 h, stronger effect = higher value
[5] = growth suppression of yeast trafficking mutant, preliminary HTS, modulators of trafficking downstream of Golgi apparatus project, 1536-format plate, OD 615 nm (AID 637; in the data active means inhibition above about 30%); details: yeast transport mutant growth, absorbance 615 nm, 18 h; stronger effect = higher value
[6] = H69AR cells + 2 uM doxorubicin, measured here: viability with 2 uM doxorubicin, stronger effect = lower value
[7] = H69AR cells, compound alone cytotoxicity

Structure (SMILES) | viability [1] | viability [2] | differential viability (reversal) ([3]; H69AR cells + 2 uM doxorubicin) | viability [3, 6] | viability [3, 7] | inhibition [4] | inhibition [5]
O=C(Cn1cnc2sc(-c3ccccc3)cc2c1=O)N1CCOCC1 | 116% (inactive) | 97% (inactive) | 3.61% (inactive) | 93.4% | 97% | -1.58% (inactive) | 1.75% (inactive)
CCCc1n[nH]c2c1/C(=N/O)CC(c1ccccc1)C2 (centres undefined) | 49.5% (inactive) | 66.1% (inactive) | -14.4% (inactive) | 80.6% | 66.1% | -2.34% (inactive) | 2.86% (inactive)
COc1cccc(NC(=O)C2CCN(c3ncccn3)CC2)c1 | 90% (inactive) | 94% (inactive) | -2.54% (inactive) | 96.6% | 94% | -6.4% (inactive) | -12.5% (inactive)
CCOc1ncccc1C(=O)Nc1ccc2c(C)cc(=O)oc2c1 | 84.1% (inactive) | 93.5% (inactive) | 1.12% (inactive) | 92.4% | 93.5% | -3.77% (inactive) | 6.51% (inactive)
COc1ccc(C(=O)COC(=O)CCn2nnc(-c3cccs3)n2)cc1 | 110% (inactive) | 102% (inactive) | 9.01% (inactive) | 93.4% | 102% | -0.27% (inactive) | -6.35% (inactive)
COc1cccc2cc(C(=O)n3ccc(C)n3)c(=O)oc12 | 111% (inactive) | 93.4% (inactive) | 2.8% (inactive) | 90.6% | 93.4% | -3.29% (inactive) | 7.14% (inactive)
Oc1ccc(-c2onc(C(F)(F)F)c2-c2cscn2)c(O)c1 | 108% (inactive) | 103% (inactive) | 5.71% (inactive) | 97.3% | 103% | -2.99% (inactive) | 4.92% (inactive)
CCOC(=O)Cc1nnc(NC(=O)c2ncn[nH]2)s1 | 95.4% (inactive) | 98.8% (inactive) | -2.02% (inactive) | 101% | 98.8% | -2.93% (inactive) | -1.27% (inactive)
CCOc1ccccc1OCCn1nnc2ccccc21 | 101% (inactive) | 98.7% (inactive) | 18.4% (inactive) | 80.3% | 98.7% | -5.73% (inactive) | 5.24% (inactive)
COc1ccccc1CNC(=O)C1CCN(S(=O)(=O)N2CCCCC2)CC1 | 83.4% (inactive) | 81.7% (inactive) | 1.51% (inactive) | 80.2% | 81.7% | -1.97% (inactive) | 3.81% (inactive)
CN(c1cccc(NS(=O)(=O)c2cccs2)c1)S(C)(=O)=O | 95.5% (inactive) | 86.8% (inactive) | 2.12% (inactive) | 84.7% | 86.8% | -0.13% (inactive) | 18.1% (inactive)
CC(C)(C)OC(=O)N1CCCC1C(=O)N1CCCC1C(=O)N1CCCC1C(=O)O (stereo not drawn) (Boc-Pro-Pro-Pro-OH; configuration not given here) | 101% (inactive) | 97.9% (inactive) | 3.05% (inactive) | 94.8% | 97.9% | -5.06% (inactive) | -0.95% (inactive)
CCSc1ccccc1C(=O)NCc1ccc(S(N)(=O)=O)cc1 | 99.2% (inactive) | 93.7% (inactive) | 6.25% (inactive) | 87.5% | 93.7% | -5.2% (inactive) | -1.27% (inactive)
O=C(NCCN1CCCC1)C1COc2ccccc2O1 (centres undefined) | 105% (inactive) | 95.7% (inactive) | 1.77% (inactive) | 93.9% | 95.7% | -7.14% (inactive) | -3.02% (inactive)
Cc1ccc(S(=O)(=O)N(C)CC(=O)NC2CCCC2)cc1 | 118% (inactive) | 102% (inactive) | 17.5% (inactive) | 84.9% | 102% | -2.63% (inactive) | 0.95% (inactive)
CCc1nnc(NC(=O)CCC(=O)Nc2ccccc2)s1 | 94.8% (inactive) | 90% (inactive) | -2.88% (inactive) | 92.9% | 90% | -4.27% (inactive) | 5.71% (inactive)
S=c1nc(C2CC2)[nH]c2ccccc12 | 78.3% (inactive) | 94% (inactive) | 5.99% (inactive) | 88% | 94% | -0.92% (inactive) | 0.63% (inactive)
C=C(C)CSc1nnc2[nH]c(=O)cc(N)n12 | 65.8% (inactive) | 87.9% (inactive) | 13.4% (inactive) | 74.5% | 87.9% | -2.63% (inactive) | 7.62% (inactive)
CN(c1ccccc1)S(=O)(=O)c1cc(C(=O)N2CCN(c3ccccn3)CC2)ccc1Cl | 45.3% (inactive) | 88.5% (inactive) | 10.1% (inactive) | 78.4% | 88.5% | 0.39% (inactive) | 2.22% (inactive)

Structure (SMILES) | viability [1] | viability [2] | differential viability (reversal) ([3]; H69AR cells + 2 uM doxorubicin) | viability [3, 6] | viability [3, 7] | inhibition [4] | inhibition [5]
CC(=O)c1ccc(NC(=O)CSc2nnc(-c3ccoc3C)n2Cc2ccccc2)cc1 | 80.3% (inactive) | 93.5% (inactive) | 3.91% (inactive) | 89.6% | 93.5% | -2.27% (inactive) | -8.57% (inactive)
COC(=O)Cn1c2ccccc2c2nc(C)sc21 | 87.2% (inactive) | 92.7% (inactive) | 1.14% (inactive) | 91.5% | 92.7% | -0.8% (inactive) | -3.65% (inactive)
O=C(c1ccco1)N1CCN(C(=O)c2ccc(Cn3cc(Br)cn3)o2)CC1 | 91% (inactive) | 79.7% (inactive) | -12.7% (inactive) | 92.4% | 79.7% | -2.11% (inactive) | 2.86% (inactive)
O=C(CN(CC1CCCO1)C(=O)CCC(=O)Nc1ccccn1)NCC1CCCO1 (centres undefined) | 103% (inactive) | 100% (inactive) | 11.8% (inactive) | 88.2% | 100% | -7.73% (inactive) | -3.97% (inactive)
CCN(CC)CCCN1C(=O)C(=O)/C(=C(/O)c2ccc(C)cc2)C1c1ccccn1 (centres undefined) | 98.7% (inactive) | 91.8% (inactive) | -1.81% (inactive) | 93.6% | 91.8% | 6.4% (inactive) | -4.44% (inactive)
CCOc1ccc(OCC)c(NS(=O)(=O)c2ccc3c(c2)n(C)c(=O)c(=O)n3C)c1 | 112% (inactive) | 95.1% (inactive) | 5.37% (inactive) | 89.7% | 95.1% | -0.13% (inactive) | 1.27% (inactive)
Cc1ccc(S(=O)(=O)NCCc2ccncc2)cc1 | 95.4% (inactive) | 110% (inactive) | 10.4% (inactive) | 100% | 110% | -2.47% (inactive) | -0.16% (inactive)
COc1ccc(CCNS(=O)(=O)c2ccc3c(c2)OCCO3)cc1 | 109% (inactive) | 103% (inactive) | 10.1% (inactive) | 92.6% | 103% | -0.53% (inactive) | -3.17% (inactive)
COC(=O)CN(c1ccc2c(c1)OCO2)S(C)(=O)=O | 102% (inactive) | 110% (inactive) | 12.5% (inactive) | 97.9% | 110% | -2.63% (inactive) | 6.67% (inactive)
Cc1ccc(S(=O)(=O)N(C)CC(=O)NC2CC(C)(C)NC(C)(C)C2)cc1 | 93.1% (inactive) | 96.2% (inactive) | 8.25% (inactive) | 88% | 96.2% | -1.04% (inactive) | 0.32% (inactive)
COCCNC(=O)c1ccc(Cl)c(Cl)c1 | 108% (inactive) | 102% (inactive) | 17% (inactive) | 85% | 102% | -3.16% (inactive) | -0.16% (inactive)
COc1ccc(CCNC(=O)C2CCCN(c3nn4c(=O)cc(C)nc4s3)C2)cc1OC (centres undefined) | 78.6% (inactive) | 86.4% (inactive) | -4.58% (inactive) | 91% | 86.4% | -6.8% (inactive) | 3.65% (inactive)
COc1cccc(-n2c(SCC(=O)OC(C)C)nnc2-c2cccnc2)c1 | 88.3% (inactive) | 97.4% (inactive) | 4.17% (inactive) | 93.2% | 97.4% | -1.32% (inactive) | -3.02% (inactive)
CCc1c(C(=O)Nc2cc(C)ccc2OC)[nH]c(C)c1C(C)=O | 45.3% (inactive) | 82% (inactive) | -1.42% (inactive) | 83.5% | 82% | -2.8% (inactive) | 14.3% (inactive)
COC(=O)C1(C(=O)OC)Sc2ccccc2C1=O | 87.2% (inactive) | 101% (inactive) | 10.6% (inactive) | 90.8% | 101% | -3.9% (inactive) | 3.33% (inactive)
Cc1nn(-c2ccccc2)c(Cl)c1C1C(C#N)=C(N)OC2=C1C(=O)CC(C)(C)C2 (centres undefined) | 49.1% (inactive) | 12.2% (active) | -72.2% (inactive) | 84.4% | 12.2% | -4.68% (inactive) | -4.29% (inactive)
Cc1ccc(C(=O)Nc2ccc3c(c2)OCO3)o1 | 83% (inactive) | 69.6% (inactive) | -5.72% (inactive) | 75.3% | 69.6% | -2.6% (inactive) | -3.81% (inactive)
COc1ccccc1-c1ccc(Nc2cccc(C(C)=O)c2)nn1 | 55.8% (inactive) | 71.6% (inactive) | 15.8% (inactive) | 55.8% | 71.6% | -0.52% (inactive) | -4.92% (inactive)
